In ChEMBL document CHEMBL1140072, “Discovery of novel and cardioselective diltiazem-like calcium channel blockers via virtual screening” (J Med Chem, 2008):

System: Ileum
Experiment: Vasorelaxant activity in K+-depolarized guinea pig ileum longitudinal smooth muscle assessed as inhibition of calcium-induced contraction
Type: functional, tissue-based
Conditions: Cavia porcellus

SMILES | IC50
CN(C)CCNc1cc(-c2cccnc2)nc2ccccc12 | 20300 nM
O=S(=O)(c1ccc(Cl)cc1)N(C1CCNCC1)C1CC1 | 14100 nM
CC(C)(CNC(=S)Nc1ccccc1)N1CCOCC1 | 16500 nM
COc1ccccc1NC(=O)OCC1CCCCN1C (configuration not stated) | 18400 nM
CN(C)CCNC(=O)c1cc2ccccc2cc1O | 20200 nM
CN(Cc1ccccc1)Cc1ccnc(Br)c1O | 3280 nM
CN(C)CCOC(c1ccc(Cl)cc1)c1ccccn1 (configuration not stated) [CARBINOXAMINE] | 9340 nM
COc1ccc([C@@H]2Sc3ccccc3N(CCN(C)C)C(=O)[C@@H]2OC(C)=O)cc1 [DILTIAZEM] | 110 nM

System: not listed separately
Experiment: Negative inotropic activity in guinea pig left atrium assessed as decrease in atrial tension at 100 uM relative to control
Type: functional, tissue-based, Cavia porcellus, Cardiac atrium
Parameters: scale not given: the % may be the effect or the level left
Conditions: not given

SMILES | Activity
O=S(=O)(c1cccc2c(Cl)cccc12)N1CCCNCC1 | 98%
CCOc1ccc(NC(=O)CCN(CC)CC)cc1 | 79%
CC(C)(CNC(=S)Nc1ccccc1)N1CCOCC1 | 94%
COc1ccccc1NC(=O)OCC1CCCCN1C (configuration not stated) | 87%
CN(C)CCNC(=O)c1cc2ccccc2cc1O | 90%
CN(Cc1ccccc1)Cc1ccnc(Br)c1O | 70%
COc1cc2c(cc1OC)[C@H]1CC(=O)[C@H]3CCC[C@H]3N1CC2 | 64%
CN(C)CCOC(c1ccc(Cl)cc1)c1ccccn1 (configuration not stated) [CARBINOXAMINE] | 76%
COc1ccc(CN(CCN(C)C)c2ccccn2)cc1 [PYRILAMINE] | 81%

System: not listed separately
Experiment: Dissociation constant, pKa of the compound
Type: physicochemical
Conditions: not given
Summary of the method: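 pKa values are calculated in silico, not measured experimentally.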

SMILES | pKa
Cc1ccccc1CC(=O)c1ccc(O)c(CN(C)C)c1O | 10.7

System: not listed separately
Experiment: Negative chronotropic activity in guinea pig spontaneously beating right atrium assessed as decrease in atrial rate at 100 uM relative to control
Parameters: scale not given: the % may be the effect or the level left
Conditions: not given

SMILES | Activity
O=S(=O)(c1ccc(Cl)cc1)N(C1CCNCC1)C1CC1 | 64%
O=S(=O)(c1cccc2c(Cl)cccc12)N1CCCNCC1 | 46%
CN1CCN(S(=O)(=O)c2cccc3cccnc23)CC1 | 19%
Cc1ccccc1CC(=O)c1ccc(O)c(CN(C)C)c1O | 48%
CC(C)NC[C@@H](O)COc1cccc2ccccc12 [DEXPROPRANOLOL] | 26%

System: Ileum
Experiment: Vasorelaxant activity in K+-depolarized guinea pig ileum longitudinal smooth muscle assessed as inhibition of calcium-induced contraction at 10 uM
Type: functional
Conditions: Cavia porcellus

SMILES | inhibition at 10 µM
O=S(=O)(c1cccc2c(Cl)cccc12)N1CCCNCC1 | 40%

System: Aorta
Experiment: Vasorelaxant activity in K+-depolarized guinea pig aorta assessed as inhibition of calcium-induced contraction at 100 uM
Type: functional
Conditions: Cavia porcellus

SMILES | inhibition at 100 µM
CN(C)CCNc1cc(-c2cccnc2)nc2ccccc12 | 5%
O=S(=O)(c1ccc(Cl)cc1)N(C1CCNCC1)C1CC1 | 19%
CCO[C@]1(c2ccc(Br)cc2)SC=C(C)n2c1noc2=O | 11%
CCc1c(C)cc(C)cc1OC[C@@H](O)CNC(C)C | 30%
CCOc1ccc(NC(=O)CCN(CC)CC)cc1 | 11%
CC(C)(CNC(=S)Nc1ccccc1)N1CCOCC1 | 20%
COc1ccccc1NC(=O)OCC1CCCCN1C (configuration not stated) | 10%
COc1ccc(Cl)cc1NC(=O)N1CCN(C)CC1 | 7%
O=C(COc1ccccc1Cl)N1CCNCC1 | 1%
CCN(CC)CCOc1ccc2ccc(=O)oc2c1 | 14%
CN1CCN(S(=O)(=O)c2cccc3cccnc23)CC1 | 18%
CN(C)CCNC(=O)c1cc2ccccc2cc1O | 13%
Cc1ccccc1CC(=O)c1ccc(O)c(CN(C)C)c1O | 4%
CN(Cc1ccccc1)Cc1ccnc(Br)c1O | 2%
COc1cc2c(cc1OC)[C@H]1CC(=O)[C@H]3CCC[C@H]3N1CC2 | 3%
Cc1cc(C(C)(C)C)cc(C)c1NC(=O)CN1CCOCC1 | 26%
CN(C)CCOC(c1ccc(Cl)cc1)c1ccccn1 (configuration not stated) [CARBINOXAMINE] | 28%
CC(C)NC[C@@H](O)COc1cccc2ccccc12 [DEXPROPRANOLOL] | 36%
COc1ccc([C@@H]2Sc3ccccc3N(CCN(C)C)C(=O)[C@@H]2OC(C)=O)cc1 [DILTIAZEM] | 88%
COc1ccc(CN(CCN(C)C)c2ccccn2)cc1 [PYRILAMINE] | 23%

System: Ileum
Experiment: Vasorelaxant activity in K+-depolarized guinea pig ileum longitudinal smooth muscle assessed as inhibition of calcium-induced contraction at 1 uM
Type: functional
Conditions: Cavia porcellus

SMILES | inhibition at 1 µM
COc1ccc([C@@H]2Sc3ccccc3N(CCN(C)C)C(=O)[C@@H]2OC(C)=O)cc1 [DILTIAZEM] | 98%

Biological target: Voltage-gated L-type calcium channel (Rattus norvegicus, UniProt P22002+Q02485+P27732)
Experiment: Displacement of [3H]diltiazem from L-type calcium channel in Sprague-Dawley rat cardiac myocytes
Type: cell-based
Conditions: not given
Summary of the method: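 Rat cardiomyocyte preparation. [3H]diltiazem at 5 nM is incubated with test compound at increasing concentrations from 0.1 nM to 100 µM. The readout is the inhibition of [3H]diltiazem binding to the benzothiazepine site.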

SMILES | Ki
CN(C)CCNC(=O)c1cc2ccccc2cc1O | 450 nM
CN(C)CCOC(c1ccc(Cl)cc1)c1ccccn1 (configuration not stated) [CARBINOXAMINE] | 1080 nM

System: Ileum
Experiment: Vasorelaxant activity in K+-depolarized guinea pig ileum longitudinal smooth muscle assessed as inhibition of calcium-induced contraction at 50 uM
Type: functional
Conditions: Cavia porcellus

SMILES | inhibition at 50 µM
O=S(=O)(c1ccc(Cl)cc1)N(C1CCNCC1)C1CC1 | 89%
CN(Cc1ccccc1)Cc1ccnc(Br)c1O | 57%
CN(C)CCOC(c1ccc(Cl)cc1)c1ccccn1 (configuration not stated) [CARBINOXAMINE] | 62%

System: not listed separately
Experiment: Negative inotropic activity in guinea pig left atrium assessed as decrease in atrial tension at 10 uM relative to control
Type: functional, Cavia porcellus, Cardiac atrium
Parameters: scale not given: the % may be the effect or the level left
Conditions: not given

SMILES | Activity
CCN(CC)CCOc1ccc2ccc(=O)oc2c1 | 67%
CN1CCN(S(=O)(=O)c2cccc3cccnc23)CC1 | 84%
Cc1cc(C(C)(C)C)cc(C)c1NC(=O)CN1CCOCC1 | 87%
COc1ccc([C@@H]2Sc3ccccc3N(CCN(C)C)C(=O)[C@@H]2OC(C)=O)cc1 [DILTIAZEM] | 78%

System: not listed separately
Experiment: Negative chronotropic activity in guinea pig spontaneously beating right atrium assessed as decrease in atrial rate at 10 uM relative to control
Type: functional, Cavia porcellus, Cardiac atrium
Parameters: scale not given: the % may be the effect or the level left
Conditions: not given

SMILES | Activity
CCO[C@]1(c2ccc(Br)cc2)SC=C(C)n2c1noc2=O | 16%

System: Aorta
Experiment: Vasorelaxant activity in K+-depolarized guinea pig aorta assessed as inhibition of calcium-induced contraction at 50 uM
Type: functional
Conditions: Cavia porcellus

SMILES | inhibition at 50 µM
O=S(=O)(c1cccc2c(Cl)cccc12)N1CCCNCC1 | 43%

System: not listed separately
Experiment: Negative inotropic activity in guinea pig left atrium assessed as decrease in atrial tension at 50 uM relative to control
Type: functional, tissue-based, Cavia porcellus, Cardiac atrium
Parameters: scale not given: the % may be the effect or the level left
Conditions: not given

SMILES | Activity
O=S(=O)(c1ccc(Cl)cc1)N(C1CCNCC1)C1CC1 | 76%
CCc1c(C)cc(C)cc1OC[C@@H](O)CNC(C)C | 76%
COc1ccc(Cl)cc1NC(=O)N1CCN(C)CC1 | 67%
O=C(COc1ccccc1Cl)N1CCNCC1 | 60%
CC(C)NC[C@@H](O)COc1cccc2ccccc12 [DEXPROPRANOLOL] | 92%

Biological target: L-type calcium channel (Rattus norvegicus, UniProt P22002+P27732+Q02485)
Experiment: Displacement of [3H]diltiazem from L-type calcium channel in Sprague-Dawley rat cardiac myocytes at 10 uM
Type: cell-based
Conditions: probe [3H]diltiazem, read-out: Activity

SMILES | inhibition at 10 µM
CN1CCN(S(=O)(=O)c2cccc3cccnc23)CC1 | 60%

System: not listed separately
Experiment: Negative chronotropic activity in guinea pig spontaneously beating right atrium assessed as decrease in atrial rate at 5 uM relative to control
Type: functional, Cavia porcellus, Cardiac atrium
Parameters: scale not given: the % may be the effect or the level left
Conditions: not given

SMILES | Activity
COc1ccc([C@@H]2Sc3ccccc3N(CCN(C)C)C(=O)[C@@H]2OC(C)=O)cc1 [DILTIAZEM] | 94%

System: not listed separately
Experiment: Negative chronotropic activity in guinea pig spontaneously beating right atrium assessed as decrease in atrial rate at 100 uM relative to control
Type: functional, tissue-based, Cavia porcellus, Cardiac atrium
Parameters: scale not given: the % may be the effect or the level left
Conditions: not given

SMILES | Activity
CN(C)CCNc1cc(-c2cccnc2)nc2ccccc12 | 4%
CCc1c(C)cc(C)cc1OC[C@@H](O)CNC(C)C | 40%
CCOc1ccc(NC(=O)CCN(CC)CC)cc1 | 30%
CC(C)(CNC(=S)Nc1ccccc1)N1CCOCC1 | 10%
COc1ccccc1NC(=O)OCC1CCCCN1C (configuration not stated) | 17%
COc1ccc(Cl)cc1NC(=O)N1CCN(C)CC1 | 10%
O=C(COc1ccccc1Cl)N1CCNCC1 | 3%
CCN(CC)CCOc1ccc2ccc(=O)oc2c1 | 28%
CN(C)CCNC(=O)c1cc2ccccc2cc1O | 35%
CN(Cc1ccccc1)Cc1ccnc(Br)c1O | 6%
COc1cc2c(cc1OC)[C@H]1CC(=O)[C@H]3CCC[C@H]3N1CC2 | 4%
Cc1cc(C(C)(C)C)cc(C)c1NC(=O)CN1CCOCC1 | 29%
CN(C)CCOC(c1ccc(Cl)cc1)c1ccccn1 (configuration not stated) [CARBINOXAMINE] | 48%
COc1ccc(CN(CCN(C)C)c2ccccn2)cc1 [PYRILAMINE] | 47%

System: Ileum
Experiment: Vasorelaxant activity in K+-depolarized guinea pig ileum longitudinal smooth muscle assessed as inhibition of calcium-induced contraction at 100 uM
Type: functional
Conditions: Cavia porcellus

SMILES | inhibition at 100 µM
CN(C)CCNc1cc(-c2cccnc2)nc2ccccc12 | 72%
CCO[C@]1(c2ccc(Br)cc2)SC=C(C)n2c1noc2=O | 3%
CC(C)(CNC(=S)Nc1ccccc1)N1CCOCC1 | 76%
COc1ccccc1NC(=O)OCC1CCCCN1C (configuration not stated) | 73%
COc1ccc(Cl)cc1NC(=O)N1CCN(C)CC1 | 44%
CCN(CC)CCOc1ccc2ccc(=O)oc2c1 | 22%
CN1CCN(S(=O)(=O)c2cccc3cccnc23)CC1 | 28%
CN(C)CCNC(=O)c1cc2ccccc2cc1O | 61%
CC(C)NC[C@@H](O)COc1cccc2ccccc12 [DEXPROPRANOLOL] | 74%

System: not listed separately
Experiment: Negative inotropic activity in guinea pig left atrium assessed as decrease in atrial tension at 5 uM relative to control
Type: functional, Cavia porcellus, Cardiac atrium
Parameters: scale not given: the % may be the effect or the level left
Conditions: not given

SMILES | Activity
CN(C)CCNc1cc(-c2cccnc2)nc2ccccc12 | 76%
Cc1ccccc1CC(=O)c1ccc(O)c(CN(C)C)c1O | 78%

System: not listed separately
Experiment: Negative inotropic activity in guinea pig left atrium assessed as decrease in atrial tension at 1 uM relative to control
Type: functional, Cavia porcellus, Cardiac atrium
Parameters: scale not given: the % may be the effect or the level left
Conditions: not given

SMILES | Activity
CCO[C@]1(c2ccc(Br)cc2)SC=C(C)n2c1noc2=O | 58%

System: not listed separately
Experiment: Negative inotropic activity in guinea pig left atrium assessed as decrease in atrial tension relative to control
Type: functional, tissue-based
Conditions: Cavia porcellus, Cardiac atrium

SMILES | EC50 | EC30 | IC50
CN(C)CCNc1cc(-c2cccnc2)nc2ccccc12 | 300 nM | – | –
O=S(=O)(c1ccc(Cl)cc1)N(C1CCNCC1)C1CC1 | 310 nM | – | –
O=S(=O)(c1cccc2c(Cl)cccc12)N1CCCNCC1 | 430 nM | – | –
CCO[C@]1(c2ccc(Br)cc2)SC=C(C)n2c1noc2=O | 70 nM | – | –
CCc1c(C)cc(C)cc1OC[C@@H](O)CNC(C)C | 3590 nM | – | –
CCOc1ccc(NC(=O)CCN(CC)CC)cc1 | 1050 nM | – | –
CC(C)(CNC(=S)Nc1ccccc1)N1CCOCC1 | 730 nM | – | –
COc1ccccc1NC(=O)OCC1CCCCN1C (configuration not stated) | 970 nM | – | –
COc1ccc(Cl)cc1NC(=O)N1CCN(C)CC1 | 340 nM | – | –
O=C(COc1ccccc1Cl)N1CCNCC1 | 520 nM | – | –
CCN(CC)CCOc1ccc2ccc(=O)oc2c1 | 250 nM | – | –
CN1CCN(S(=O)(=O)c2cccc3cccnc23)CC1 | 450 nM | – | –
CN(C)CCNC(=O)c1cc2ccccc2cc1O | 350 nM | – | –
Cc1ccccc1CC(=O)c1ccc(O)c(CN(C)C)c1O | 840 nM | – | –
CN(Cc1ccccc1)Cc1ccnc(Br)c1O | 1110 nM | – | –
COc1cc2c(cc1OC)[C@H]1CC(=O)[C@H]3CCC[C@H]3N1CC2 | 2170 nM | – | –
Cc1cc(C(C)(C)C)cc(C)c1NC(=O)CN1CCOCC1 | 840 nM | – | –
CN(C)CCOC(c1ccc(Cl)cc1)c1ccccn1 (configuration not stated) [CARBINOXAMINE] | 250 nM | 480 nM | –
COc1ccc([C@@H]2Sc3ccccc3N(CCN(C)C)C(=O)[C@@H]2OC(C)=O)cc1 [DILTIAZEM] | 790 nM | 70 nM | 2600 nM
COc1ccc(CN(CCN(C)C)c2ccccn2)cc1 [PYRILAMINE] | 6260 nM | – | –
